In ChEMBL document CHEMBL1137547, “Synthesis and antifungal activities of novel 2-aminotetralin derivatives” (2007):
In brackets after ≈: the same amount, converted by molar mass.

Columns and labels:
Type in all cases: functional
[1] = test system: Candida albicans; experiment: Antifungal activity against fluconazole-resistant Candida albicans 25 after 24 hrs
In short: (§1)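 Broth serial dilution MIC per NCCLS in 96-well format; medium RPMI 1640 buffered with 0.165 M MOPS; compounds dissolved in DMSO and serially diluted in medium; clinical C. albicans isolates incubated at 35 °C, read at 24 h; MIC = lowest concentration giving turbidity […] inhibition relative to growth control; fluconazole and I-6 as control drugs.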

[2] = test system: Candida albicans; experiment: Antifungal activity against fluconazole-resistant Candida albicans 0511655 after 24 hrs; in short: as §1
[3] = test system: Fonsecaea compacta; experiment: Antifungal activity against Fonsecaea compacta
In short: (§2)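 NCCLS broth serial dilution in RPMI 1640 buffered with 0.165 M MOPS. Compounds were dissolved in DMSO and serially diluted in medium. Strains came from ATCC or clinical isolates. The growth MIC for filamentous fungi was read at 7 d, taken as the lowest concentration giving ≥80% turbidity inhibition versus the growth control.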

[4] = test system: Candida albicans; experiment: Antifungal activity against fluconazole-resistant Candida albicans 18 after 24 hrs; in short: as §1
[5] = test system: Trichophyton rubrum; experiment: Antifungal activity against Trichophyton rubrum
In short: (§3)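 Dermatophytes were tested by NCCLS serial dilution in RPMI 1640 with 0.165 M MOPS and incubated at 28 °C. Compounds were dissolved in DMSO and diluted in medium. Strains came from ATCC or clinical isolates. The MIC was read at 7 d as the lowest concentration reducing turbidity by ≥80% relative to the drug-free control.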

[6] = test system: Candida albicans; experiment: Antifungal activity against fluconazole-resistant Candida albicans 01010 after 24 hrs; in short: as §1
[7] = test system: Microsporum; experiment: Antifungal activity against Microsporum gypseum; in short: as §3
[8] = test system: Cryptococcus neoformans; experiment: Antifungal activity against Cryptococcus neoformans after 72 hrs
In short: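 Cryptococcus neoformans was tested by NCCLS serial dilution in MOPS-buffered (0.165 M) RPMI 1640 at 35 °C. Compounds were dissolved in DMSO and diluted in medium. The MIC was read at 72 h as the lowest concentration giving turbidity inhibition of ≥80% relative to the growth control.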

[9] = test system: Candida parapsilosis; experiment: Antifungal activity against Candida parapsilosis after 24 hrs; conditions: Lodderomyces parapsilosis
In short: (§4)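 Candida yeasts were tested by NCCLS microdilution in RPMI 1640 buffered with 0.165 M MOPS and incubated at 35 °C. Compounds were dissolved in DMSO and serially diluted in medium. Isolates came from ATCC or the clinic. The MIC was read at 24 h as the lowest concentration achieving ≥80% growth inhibition versus the control.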

[10] = test system: Aspergillus fumigatus; experiment: Antifungal activity against Aspergillus fumigatus; in short: as §2
[11] = test system: Candida albicans; experiment: Antifungal activity against Candida albicans after 24 hrs; in short: as §4

SMILES | MIC [1] | MIC [2] | MIC [3] | MIC [4] | MIC [5] | MIC [6] | MIC [7] | MIC [8] | MIC [9] | MIC [10] | MIC [11]
CCCCCCCCCNC1CCc2cc(OC)ccc2C1 (stereo unspecified) | 0.0625 µM (≈ 0.019 µg/mL) | 0.0625 µM (≈ 0.019 µg/mL) | 2 µM (≈ 0.607 µg/mL) | 0.0625 µM (≈ 0.019 µg/mL) | 1 µM (≈ 0.303 µg/mL) | 0.125 µM (≈ 0.0379 µg/mL) | 4 µM (≈ 1.21 µg/mL) | 4 µM (≈ 1.21 µg/mL) | 0.5 µM (≈ 0.152 µg/mL) | 64 µM (≈ 19.4 µg/mL) | 0.0625 µM (≈ 0.019 µg/mL)
CCCCCCCCCCNC1CCc2ccc(OC)cc2C1 (stereo unspecified) | 2 µM (≈ 0.635 µg/mL) | 4 µM (≈ 1.27 µg/mL) | 1 µM (≈ 0.318 µg/mL) | 4 µM (≈ 1.27 µg/mL) | 1 µM (≈ 0.318 µg/mL) | 4 µM (≈ 1.27 µg/mL) | 2 µM (≈ 0.635 µg/mL) | 1 µM (≈ 0.318 µg/mL) | 0.25 µM (≈ 0.0794 µg/mL) | 16 µM (≈ 5.08 µg/mL) | 0.0625 µM (≈ 0.0198 µg/mL)
COc1ccc(NC2CCc3ccc(OC)cc3C2)cc1 (stereo unspecified) | – | – | 64 µM (≈ 18.1 µg/mL) | – | 0.5 µM (≈ 0.142 µg/mL) | – | 16 µM (≈ 4.53 µg/mL) | > 64 µM | > 64 µM | > 64 µM | > 64 µM
NC1CCc2c(O)cccc2C1 (stereo unspecified) | – | – | 32 µM (≈ 5.22 µg/mL) | – | > 64 µM | – | > 64 µM | > 64 µM | > 64 µM | > 64 µM | > 64 µM
CCCCNC1CCc2c(cccc2OC)C1 (stereo unspecified) | – | – | > 64 µM | – | 64 µM (≈ 14.9 µg/mL) | – | > 64 µM | > 64 µM | > 64 µM | > 64 µM | > 64 µM
CCCCCCCCCCCCCCCCCCNC1CCc2cccc(OC)c2C1 (stereo unspecified) | – | – | > 64 µM | – | 2 µM (≈ 0.859 µg/mL) | – | 64 µM (≈ 27.5 µg/mL) | 64 µM (≈ 27.5 µg/mL) | > 64 µM | > 64 µM | > 64 µM
CCCCCCCCCCCCCCCCCCNC1CCc2cc(OC)ccc2C1 (stereo unspecified) | – | – | > 64 µM | – | 8 µM (≈ 3.44 µg/mL) | – | > 64 µM | > 64 µM | > 64 µM | > 64 µM | 64 µM (≈ 27.5 µg/mL)
CCCCCCCCCCNC1CCc2cccc(OC)c2C1 (stereo unspecified) | – | – | 1 µM (≈ 0.318 µg/mL) | – | 1 µM (≈ 0.318 µg/mL) | – | 2 µM (≈ 0.635 µg/mL) | 1 µM (≈ 0.318 µg/mL) | 2 µM (≈ 0.635 µg/mL) | 16 µM (≈ 5.08 µg/mL) | 0.25 µM (≈ 0.0794 µg/mL)
CCCCCCCCCCN1CCc2cc(O)c(O)cc2C1 | – | – | 16 µM (≈ 4.89 µg/mL) | – | 1 µM (≈ 0.305 µg/mL) | – | > 64 µM | 1 µM (≈ 0.305 µg/mL) | 0.5 µM (≈ 0.153 µg/mL) | 16 µM (≈ 4.89 µg/mL) | > 64 µM
COc1ccc2c(c1)CCC(N)C2 (stereo unspecified) | – | – | > 64 µM | – | 64 µM (≈ 11.3 µg/mL) | – | > 64 µM | > 64 µM | > 64 µM | > 64 µM | > 64 µM
CCCCCCCCNC1CCc2cc(O)ccc2C1 (stereo unspecified) | 2 µM (≈ 0.551 µg/mL) | 4 µM (≈ 1.1 µg/mL) | 2 µM (≈ 0.551 µg/mL) | 4 µM (≈ 1.1 µg/mL) | 4 µM (≈ 1.1 µg/mL) | 4 µM (≈ 1.1 µg/mL) | 16 µM (≈ 4.41 µg/mL) | 8 µM (≈ 2.2 µg/mL) | 16 µM (≈ 4.41 µg/mL) | > 64 µM | 0.0625 µM (≈ 0.0172 µg/mL)
Oc1ccc2c(c1)CCC(Nc1ccc(Cl)cc1)C2 (stereo unspecified) | – | – | 32 µM (≈ 8.76 µg/mL) | – | 0.25 µM (≈ 0.0684 µg/mL) | – | 4 µM (≈ 1.1 µg/mL) | 16 µM (≈ 4.38 µg/mL) | 32 µM (≈ 8.76 µg/mL) | 64 µM (≈ 17.5 µg/mL) | > 64 µM
